# Results reported in ChEMBL document CHEMBL3259712, “New 5-unsubstituted dihydropyridines with improved CaV1.3 selectivity as potential neuroprotective agents against ischemic injury” (J Med Chem, 2014).
# Columns and labels:
# Format in all cases: functional
# SH-SY5Y [1] = experiment: Neuroprotective activity against rotenone-oligomycin A-induced oxidative stress in human SH-SY5Y cells assessed as survival incubated with rot/oligo for 8 hrs followed by treated with compound at 0.3 uM for 16 hrs by MTT assay (Rvb =70.6 +/- 1.8%); settings: read-out: Survival
# Summary of the method: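 SH-SY5Y cells cultured 24 h, then exposed to rotenone/oligomycin A (30/10 μM) for 8 h at 37 °C. Stressor removed; compound in 1% FBS medium added for 16 h. DMSO-only control. MTT reduction (5 mg/mL, 2 h, 37 °C; OD 540 nm). Survival relative to untreated basal; mean ± SEM of five to seven cultures in triplicate.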
# SH-SY5Y [2] = experiment: Neuroprotective activity against rotenone-oligomycin A-induced oxidative stress in human SH-SY5Y cells assessed as protection at 0.3 uM co-incubated rot/oligo for 24 hrs by MTT assay relative to control
# SH-SY5Y [3] = experiment: Neuroprotective activity against rotenone-oligomycin A-induced oxidative stress in human SH-SY5Y cells assessed as protection incubated with rot/oligo for 8 hrs followed by treated with compound at 0.3 uM for 16 hrs by MTT assay relative to control
# SH-SY5Y [4] = experiment: Neuroprotective activity against rotenone-oligomycin A-induced oxidative stress in human SH-SY5Y cells assessed as survival at 0.3 uM co-incubated rot/oligo for 24 hrs by MTT assay (Rvb =65.6 +/- 1.3%); settings: read-out: Survival
smiles,measurement,setting,value
COc1ccc2[nH]cc(CCNC(C)=O)c2c1 [MELATONIN],viability at 0.3 µM,SH-SY5Y [1],87.8%
same,Activity,SH-SY5Y [2],44.7%
same,Activity,SH-SY5Y [3],58.3%
same,viability at 0.3 µM,SH-SY5Y [4],82.5%
